The values below come from ChEMBL document CHEMBL4619808, “Tailoring the Physicochemical Properties of Antimicrobial Peptides onto a Thiazole-Based γ-Peptide Foldamer” (J Med Chem, 2020).

The test system of data set [1] is Bacillus subtilis. Put plainly: Antimicrobial activity against Bacillus subtilis ATCC 6633 assessed as inhibition of microbial growth incubated for 24 hrs. It counts as functional. Particulars: ATCC 6633, 24 h. The method, boiled down:
(§1)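 Broth microdilution. Strains grown overnight on TSA at 37°C, suspended to 10⁸ CFU/mL in Tryptone-Sel, then diluted to 10⁶ CFU/mL in double-strength Mueller-Hinton broth. Two-fold serial dilutions in sterile water (pH 7.4–7.7) mixed 1:1 with inoculum. Incubation 24 h at 37°C. MIC is the lowest concentration inhibiting growth. Duplicate wells, three independent experiments.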

In data set [2] the test system is Staphylococcus aureus. Description: Antimicrobial activity against Staphylococcus aureus ATCC 6538 assessed as inhibition of microbial growth incubated for 24 hrs. It is filed as functional. Particulars: ATCC 6538, 24 h. The method, boiled down: as §1
The test system of data set [3] is Enterococcus faecalis. Description: Antimicrobial activity against Enterococcus faecalis ATCC 29121 assessed as inhibition of microbial growth incubated for 24 hrs. It counts as functional. Particulars: ATCC 29121, 24 h. The method, boiled down: as §1
Data set [4] relates to Escherichia coli. Description: Antimicrobial activity against Escherichia coli ATCC 8739 assessed as inhibition of microbial growth incubated for 24 hrs. It is filed as functional. As to conditions: ATCC 8739, 24 h. The method, boiled down: as §1
The test system of data set [5] is Pseudomonas aeruginosa. Description: Antimicrobial activity against Pseudomonas aeruginosa ATCC 9027 assessed as inhibition of microbial growth incubated for 24 hrs. It counts as functional. As to conditions: ATCC 9027, 24 h. The method, boiled down:
as §1

The test system of data set [6] is Candida albicans. Description: Antimicrobial activity against Candida albicans ATCC 10231 assessed as inhibition of microbial growth incubated for 48 hrs. It is filed as functional. Particulars: ATCC 10231, 48 h. The method, boiled down:
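C. albicans grown 48 h on Sabouraud at 20–25°C, suspended to 10⁸ CFU/mL, then diluted to 10⁶ CFU/mL in double-strength Mueller-Hinton broth. Two-fold serial dilutions in water (pH 7.4–7.7) mixed 1:1 with inoculum. Incubation 48 h at 25°C. MIC is the lowest concentration inhibiting growth. Duplicate wells, three independent experiments.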

The nature of data set [7]: Hemolytic activity in human RBC assessed as induction of hemolysis incubated for 1 hr. It counts as cell-based, Erythrocyte. As to conditions: red blood cells (erythrocytes), read-out: HD50. The method, boiled down:
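Human RBCs washed in PBS and used at 5% packed cell volume, mixed 1:1 with two-fold serial dilutions in PBS (pH 7.4–7.7). Incubation 1 h at 37°C, then centrifugation at 1500g for 10 min at 5°C. Supernatant absorbance read at 490 nm against PBS (0%) and 1% SDS/Tris (100%) controls. HC50 from three independent experiments, double duplicate.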

Data set [8] deals with Bacillus subtilis. Description: Microbicidal activity against Bacillus subtilis ATCC 6633 assessed as inhibition of colony growth incubated for 24 hrs followed by replating and further incubated for 24 hrs. It is filed as functional. As to conditions: ATCC 6633, 24 h.
Data set [9] deals with Staphylococcus aureus. Description: Microbicidal activity against Staphylococcus aureus ATCC 6538 assessed as inhibition of colony growth incubated for 24 hrs followed by replating and further incubated for 24 hrs. It counts as functional. Particulars: ATCC 6538, 24 h.
Data set [10] relates to Enterococcus faecalis. Put plainly: Microbicidal activity against Enterococcus faecalis ATCC 29121 assessed as inhibition of colony growth incubated for 24 hrs followed by replating and further incubated for 24 hrs. It counts as functional. As to conditions: ATCC 29121, 24 h.
Data set [11] has as its system Escherichia coli. Put plainly: Microbicidal activity against Escherichia coli ATCC 8739 assessed as inhibition of colony growth incubated for 24 hrs followed by replating and further incubated for 24 hrs. It is filed as functional. As to conditions: ATCC 8739, 24 h.
In data set [12] the test system is Pseudomonas aeruginosa. Put plainly: Microbicidal activity against Pseudomonas aeruginosa ATCC 9027 assessed as inhibition of colony growth incubated for 24 hrs followed by replating and further incubated for 24 hrs. As to conditions: ATCC 9027, 24 h. It is filed as functional.
The subject of data set [13] is Candida albicans. Description: Microbicidal activity against Candida albicans ATCC 10231 assessed as inhibition of colony growth incubated for 48 hrs followed by replating and further incubated for 48 hrs. It is filed as functional. Particulars: ATCC 10231, 48 h.

Converted amounts (≈) assume the structure as drawn.

In the case of `CC(=O)N[C@@H](CCCCN)c1nc(C)sc1C(=O)N[C@@H](C)c1nc(CCCCN)sc1C(=O)N[C@@H](C)c1nc(C)sc1C(=O)N[C@@H](CCCCN)c1nc(C)sc1C(=O)N[C@@H](C)c1nc(CCCCN)sc1C(=O)N[C@@H](C)c1nc(C)sc1C(=O)N[C@@H](CCCCN)c1nc(C)sc1C(=O)N[C@@H](C)c1nc(CCCCN)sc1C(=O)N[C@@H](C)c1nc(C)sc1C(N)=O`, the MIC (commonly the lowest concentration found to suppress growth) in data set [1] is 0.8 µM; in [2], more than 150 µM; in data set [3], more than 150 µM; in data set [4], 5.2 µM; in data set [5] it was 42 µM; in [6], 10.4 µM. Moreover, the HC50 at 1 h in data set [7] is more than 100 µM. Besides, the MBC was 0.8 µM (≈ 1.53 µg/mL) in data set [8]; more than 150 µM in data set [9]; more than 150 µM in [10]; 7.3 µM (≈ 14 µg/mL) in [11]; 83 µM (≈ 159 µg/mL) in data set [12]; 10.4 µM (≈ 19.9 µg/mL) in data set [13].
With `CC(=O)N[C@@H](CCCCN)c1nc(C)sc1C(=O)N[C@@H](C)c1nc(CCCCN)sc1C(=O)N[C@@H](C)c1nc(C)sc1C(=O)N[C@@H](CCCCN)c1nc(C)sc1C(=O)N[C@@H](C)c1nc(CCCCN)sc1C(=O)N[C@@H](C)c1nc(C)sc1C(N)=O`, the MIC in [1] was 30 µM; in [2], more than 150 µM; in [3], more than 150 µM; in data set [4], more than 150 µM; in data set [5] it was more than 150 µM; in [6], 62.5 µM. Besides, the HC50 at 1 h in [7] is more than 100 µM. Further, the MBC in data set [8] is 30 µM (≈ 38.9 µg/mL); in data set [9], more than 150 µM; in [10], more than 150 µM; in data set [11], more than 150 µM; in data set [12], more than 150 µM; in data set [13], 130 µM (≈ 169 µg/mL).
On to `CC(=O)N[C@@H](CCCCN)c1nc(C)sc1C(=O)N[C@@H](C)c1nc(CCCCN)sc1C(=O)N[C@@H](C)c1nc(C)sc1C(N)=O`, for which the MIC in data set [1], in data set [2], in data set [3], in data set [4], in data set [5] and in data set [6] was more than 150 µM each time. For the same molecule, in data set [7], the HC50 at 1 h is more than 100 µM. The MBC in data set [8], in data set [9], in data set [10], in [11], in data set [12] and in data set [13] was more than 150 µM each time.
Regarding `CC(=O)N[C@@H](CCCCN)c1nc(C)sc1C(=O)N[C@@H](CC(C)C)c1nc(CCCCN)sc1C(=O)N[C@@H](C)c1nc(CC(C)C)sc1C(=O)N[C@@H](CCCCN)c1nc(C)sc1C(=O)N[C@@H](CC(C)C)c1nc(CCCCN)sc1C(=O)N[C@@H](C)c1nc(CC(C)C)sc1C(=O)N[C@@H](CCCCN)c1nc(C)sc1C(=O)N[C@@H](CC(C)C)c1nc(CCCCN)sc1C(=O)N[C@@H](C)c1nc(CC(C)C)sc1C(=O)N[C@@H](CCCCN)c1nc(C)sc1C(=O)N[C@@H](CC(C)C)c1nc(CCCCN)sc1C(=O)N[C@@H](C)c1nc(CC(C)C)sc1C(N)=O`, the minimum inhibitory concentration (MIC) in data set [1] was 4.2 µM; in [2], 16.7 µM; in data set [3], 10.4 µM; in data set [4] it was 14.6 µM; in data set [5] it was 14.6 µM; in [6], 25 µM. Besides, the HC50 at 1 h in data set [7] was more than 100 µM. The MBC in data set [8] is 6.2 µM (≈ 17.8 µg/mL); in data set [9], 25 µM (≈ 71.8 µg/mL); in data set [10], 12.5 µM (≈ 35.9 µg/mL); in [11] it was 16.5 µM (≈ 47.4 µg/mL); in data set [12] it was 19 µM (≈ 54.6 µg/mL); in data set [13], 25 µM (≈ 71.8 µg/mL).
Regarding `CC(=O)N[C@@H](CCCCN)c1nc(C)sc1C(=O)N[C@@H](C)c1nc(C)sc1C(=O)N[C@@H](C)c1nc(CCCCN)sc1C(=O)N[C@@H](C)c1nc(C)sc1C(=O)N[C@@H](C)c1nc(CCCCN)sc1C(=O)N[C@@H](CCCCN)c1nc(C)sc1C(=O)N[C@@H](C)c1nc(CCCCN)sc1C(=O)N[C@@H](CCCCN)c1nc(C)sc1C(=O)N[C@@H](C)c1nc(C)sc1C(=O)N[C@@H](C)c1nc(C)sc1C(=O)N[C@@H](C)c1nc(CCCCN)sc1C(=O)N[C@@H](CCCCN)c1nc(C)sc1C(N)=O`, the MIC in [1] is 0.8 µM; in data set [2] it was 100 µM; in data set [3] it was more than 150 µM; in data set [4], 5.2 µM; in data set [5], 100 µM; in data set [6], 50 µM. The HC50 at 1 h in [7] is more than 100 µM. Further, the MBC is 0.8 µM (≈ 2.03 µg/mL) in data set [8]; more than 100 µM in data set [9]; more than 150 µM in data set [10]; 8.3 µM (≈ 21 µg/mL) in data set [11]; more than 100 µM in [12]; 62.5 µM (≈ 158 µg/mL) in [13].
Regarding `CC(=O)N[C@@H](CCCCN)c1nc(C)sc1C(=O)N[C@@H](C)c1nc(CCCCN)sc1C(=O)N[C@@H](C)c1nc(C)sc1C(=O)N[C@@H](CCCCN)c1nc(C)sc1C(=O)N[C@@H](C)c1nc(CCCCN)sc1C(=O)N[C@@H](C)c1nc(C)sc1C(=O)N[C@@H](CCCCN)c1nc(C)sc1C(=O)N[C@@H](C)c1nc(CCCCN)sc1C(=O)N[C@@H](C)c1nc(C)sc1C(=O)N[C@@H](CCCCN)c1nc(C)sc1C(=O)N[C@@H](C)c1nc(CCCCN)sc1C(=O)N[C@@H](C)c1nc(C)sc1C(N)=O`, the minimal inhibitory concentration (MIC) in data set [1] was 0.5 µM; in [2] it was 26 µM; in data set [3], more than 150 µM; in [4], 1.6 µM; in data set [5], 3.9 µM; in [6], 3.7 µM. In [7], the HC50 at 1 h is more than 100 µM. Also, the MBC is 0.5 µM (≈ 1.27 µg/mL) in [8]; 57 µM (≈ 144 µg/mL) in [9]; more than 150 µM in data set [10]; 1.6 µM (≈ 4.06 µg/mL) in [11]; 5.2 µM (≈ 13.2 µg/mL) in data set [12]; 3.7 µM (≈ 9.38 µg/mL) in data set [13].
As to `CC(=O)N[C@@H](CCCNC(=N)N)c1nc(C)sc1C(=O)N[C@@H](C)c1nc(C)sc1C(=O)N[C@@H](C)c1nc(C)sc1C(=O)N[C@@H](CCCNC(=N)N)c1nc(C)sc1C(=O)N[C@@H](C)c1nc(C)sc1C(=O)N[C@@H](C)c1nc(C)sc1C(=O)N[C@@H](CCCNC(=N)N)c1nc(C)sc1C(=O)N[C@@H](C)c1nc(C)sc1C(=O)N[C@@H](C)c1nc(C)sc1C(=O)N[C@@H](CCCNC(=N)N)c1nc(C)sc1C(=O)N[C@@H](C)c1nc(C)sc1C(=O)N[C@@H](C)c1nc(C)sc1C(N)=O`, the MIC in data set [1] was 0.5 µM; in data set [2], 3.1 µM; in [3] it was 3.1 µM; in data set [4], 23 µM; in data set [5] it was more than 100 µM; in data set [6] it was 25 µM. Further, the HC50 at 1 h in data set [7] worked out at 46 µM. In addition, the MBC in data set [8] stood at 0.5 µM (≈ 1.21 µg/mL); in data set [9] it was 8.3 µM (≈ 20.1 µg/mL); in data set [10] it was 11.5 µM (≈ 27.8 µg/mL); in data set [11] it was 30 µM (≈ 72.5 µg/mL); in data set [13], 50 µM (≈ 121 µg/mL).
Consider `CC[C@H](C)[C@H](NC(=O)CN)C(=O)NCC(=O)N[C@@H](C)C(=O)N[C@H](C(=O)N[C@@H](CC(C)C)C(=O)N[C@@H](CCCCN)C(=O)N[C@H](C(=O)N[C@@H](CC(C)C)C(=O)N[C@H](C(=O)N[C@H](C(=O)NCC(=O)N[C@@H](CC(C)C)C(=O)N1CCC[C@H]1C(=O)N[C@@H](C)C(=O)N[C@@H](CC(C)C)C(=O)N[C@H](C(=O)N[C@@H](CO)C(=O)N[C@@H](Cc1c[nH]c2ccccc12)C(=O)N[C@H](C(=O)N[C@@H](CCCCN)C(=O)N[C@@H](CCCNC(=N)N)C(=O)N[C@@H](CCCCN)C(=O)N[C@@H](CCCNC(=N)N)C(=O)N[C@@H](CCC(N)=O)C(=O)N[C@@H](CCC(N)=O)C(N)=O)[C@@H](C)CC)[C@@H](C)CC)[C@@H](C)O)[C@@H](C)O)C(C)C)C(C)C` [MELITTIN], for which the MIC in [3] and in data set [6] was 1.6 µM throughout. Besides, the MBC was 1.1 µM (≈ 3.13 µg/mL) in data set [8]; 1.2 µM (≈ 3.42 µg/mL) in data set [9]; 1.6 µM (≈ 4.55 µg/mL) in data set [10]; 4.7 µM (≈ 13.4 µg/mL) in data set [11]; 3.1 µM (≈ 8.82 µg/mL) in data set [12]; 1.6 µM (≈ 4.55 µg/mL) in [13].
